ChEMBL document CHEMBL1121743, “Synthesis and antibacterial activity of 1-(arylamino)-1H-pyrroles and 4-(1H-pyrrol-1-ylimino)-2,5-cyclohexadienes” (1981)
≈ marks a conversion by molar mass, not a printed value. Calls of active or inactive are those of the source. The calls are words filed in the database; no cut-off is given here.

Columns and labels:
[1] = system: Proteus mirabilis; experiment: In vitro minimum inhibitory concentration against Proteus mirabilis; type: functional; settings: Proteus mirabilis; read-out: MIC
Outline: (§1)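 Compounds were dissolved in water, or in water with the minimum DMSO needed to keep them in solution, and tested by an established dilution method. A ">" prefix means the DMSO solvent blank was inhibitory at that level.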

[2] = system: Staphylococcus aureus; experiment: Minimum inhibitory dilution of medicated rat urine tested in vitro for antibacterial activity against Staphylococcus aureus; Equal to 1:4; type: functional
[3] = system: Staphylococcus aureus; experiment: In vitro minimum inhibitory concentration against Staphylococcus aureus; type: functional; settings: Staphylococcus aureus; read-out: MIC; outline: as §1
[4] = system: Proteus mirabilis; experiment: Minimum inhibitory dilution of medicated rat urine tested in vitro for antibacterial activity against Proteus mirabilis; Less than 1:2; type: functional
[5] = system: Staphylococcus aureus; experiment: Minimum inhibitory dilution of medicated rat urine tested in vitro for antibacterial activity against Staphylococcus aureus; Less than 1:2; type: functional
[6] = system: Proteus mirabilis; experiment: Minimum inhibitory dilution of medicated rat urine tested in vitro for antibacterial activity against Proteus mirabilis; Equal to 1:4; type: functional
[7] = system: Mus musculus; experiment: Antitubercular activity (3.1 mg/kg) in the 31-day murine mice model; type: functional
Outline: (§2)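 Female Swiss mice (14–16 g), 10 per treated group and 20 infected controls, were infected i.v. with 0.1 mL of a 2 mg/mL M. tuberculosis H37Rv suspension. Oral dosing was in 0.5 mL 1.0% gum tragacanth, starting day 3 post-infection, twice daily, 5 days/week for 4 weeks. Percent survival was recorded at day 31; active meant survival consistently >80%.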

[8] = system: Staphylococcus aureus; experiment: Minimum inhibitory dilution of medicated rat urine tested in vitro for antibacterial activity against Staphylococcus aureus; Equal to 1:32; type: functional
[9] = system: Mus musculus; experiment: Antitubercular activity (50 mg/kg) in the 31-day murine mice model; type: functional; outline: as §2
[10] = system: Mus musculus; experiment: Antitubercular activity (25 mg/kg) in the 31-day murine mice model; type: functional; outline: as §2
[11] = system: Mus musculus; experiment: Antitubercular activity (6.25 mg/kg) in the 31-day murine mice model; type: functional; outline: as §2
[12] = system: Mus musculus; experiment: Antitubercular activity (12.5 mg/kg) in the 31-day murine mice model; type: functional; outline: as §2
[13] = system: Staphylococcus aureus; experiment: Minimum inhibitory dilution of medicated rat urine tested in vitro for antibacterial activity against Staphylococcus aureus; Equal to 1:16; type: functional
[14] = system: Staphylococcus aureus; experiment: Minimum inhibitory dilution of medicated rat urine tested in vitro for antibacterial activity against Staphylococcus aureus; Equal to 1:2; type: functional
[15] = system: Proteus mirabilis; experiment: Minimum inhibitory dilution of medicated rat urine tested in vitro for antibacterial activity against Proteus mirabilis; Equal to 1:128; type: functional
Outline: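 Female Sprague-Dawley rats (160–200 g), in groups of three, got 50 mg/kg orally in 1.0% gum tragacanth (1 mL/100 g), with a second 50 mg/kg dose 8 h later. Pooled 24-h urine was centrifuged, ultrafiltered and stored at −20 °C. It was serially diluted twofold in tryptose phosphate broth with inoculum (18-h culture at OD 0.1, then 1:250) and incubated 18 h at 37 °C. MID is the highest dilution without visible growth.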

[16] = system: Proteus mirabilis; experiment: Minimum inhibitory dilution of medicated rat urine tested in vitro for antibacterial activity against Proteus mirabilis; Equal to 1:8; type: functional
[17] = system: Mus musculus; experiment: Antitubercular activity (3.1 mg/kg) in the 31-day murine mice model; NA=Not active; type: functional, organism-based; outline: as §2
[18] = system: Mus musculus; experiment: Antitubercular activity (6.25 mg/kg) in the 31-day murine mice model; NA=Not active; type: functional, organism-based; outline: as §2
[19] = system: Mus musculus; experiment: Antitubercular activity (100 mg/kg) in the 31-day murine mice model; NA=Not active; type: functional, organism-based; outline: as §2
[20] = system: Mus musculus; experiment: Antitubercular activity (12.5 mg/kg) in the 31-day murine mice model; NA=Not active; type: functional, organism-based; outline: as §2
[21] = system: Mus musculus; experiment: Antitubercular activity (50 mg/kg) in the 31-day murine mice model; NA=Not active; type: functional, organism-based; outline: as §2
[22] = system: Mus musculus; experiment: Antitubercular activity (25 mg/kg) in the 31-day murine mice model; NA=Not active; type: functional, organism-based; outline: as §2
[23] = system: Mus musculus; experiment: Antitubercular activity (100 mg/kg) in the 31-day murine mice model; type: functional; outline: as §2
[24] = system: Staphylococcus aureus; experiment: Minimum inhibitory dilution of medicated rat urine tested in vitro for antibacterial activity against Staphylococcus aureus; Equal to 1:64; type: functional
[25] = system: Proteus mirabilis; experiment: Minimum inhibitory dilution of medicated rat urine tested in vitro for antibacterial activity against Proteus mirabilis; Equals to 1:16; type: functional
[26] = system: Proteus mirabilis; experiment: Minimum inhibitory dilution of medicated rat urine tested in vitro for antibacterial activity against Proteus mirabilis; Equal to 1:16; type: functional

Row | SMILES | MIC [1] [µg/mL] | MIC [3] [µg/mL] | MID [4] | MID [5] | other results
1 | Cc1ccc(C)n1Nc1ccc(O)cc1 | 15.6 (≈ 77.1 µM) | ≤ 7.8 | <0.5 |  | MID [2]: 0.25
2 | CN(C)C1=CC(=O)C=C/C1=N/n1cccc1 | > 125 | 62.5 (≈ 290 µM) | <0.5 | <0.5 | 
3 | O=C1C=C/C(=N/n2cccc2)C(Cl)=C1 | > 125 | 31.3 (≈ 151 µM) | <0.5 | <0.5 | 
4 | O=C1C=CC(=Nn2cccc2)C=C1 | 62.5 (≈ 363 µM) | ≤ 7.8 |  |  | MID [6]: 0.25; Survival [7]: 0%; MID [8]: 0.03125; Survival [9]: 100%; Survival [10]: 100%; Survival [11]: 100%; Survival [12]: 100%
5 | C1=CC(=Nn2cccc2)C=CC1=Nc1ccccc1 | > 62.5 | > 62.5 | <0.5 | <0.5 | 
6 | CC(=O)Oc1ccc(Nn2cccc2)cc1 | > 62.5 | > 62.5 | <0.5 |  | MID [13]: 0.0625
7 | O=C1C=C/C(=N/n2cccc2)c2ccccc21 | > 62.5 | 31.3 (≈ 141 µM) | <0.5 |  | MID [14]: 0.5
8 | CCn1cc(C(=O)O)c(=O)c2ccc(C)nc21 [NALIDIXIC ACID] | 15.6 (≈ 67.2 µM) | 62.5 (≈ 269 µM) |  |  | MID [13]: 0.0625; MID [15]: 0.00781
9 | O=C(O)c1cccn1Nc1ccc(O)cc1 | 500 (≈ 2290 µM) | 500 (≈ 2290 µM) |  |  | MID [13]: 0.0625; MID [16]: 0.125
10 | CC1=CC(=N/n2cccc2)/C=CC/1=N/n1cccc1 | > 62.5 | > 62.5 | <0.5 | <0.5 | 
11 | NNC(=O)c1ccncc1 [ISONIAZID] |  |  |  |  | Survival [7]: 100%; Survival [11]: 100%; Survival [12]: 100%
12 | Cc1ccc(C(=O)Oc2ccc(N(C(=O)c3ccc(C)cc3)n3cccc3)cc2)cc1 | > 62.5 | 125 (≈ 305 µM) | <0.5 | <0.5 | Survival [17]: inactive; Survival [18]: inactive; Survival [19]: inactive; Survival [20]: inactive; Survival [21]: inactive; Survival [22]: inactive
13 | CN(c1ccc(O)cc1)n1cccc1 | > 250 | 125 (≈ 664 µM) | <0.5 | <0.5 | 
14 | CC(C)(C)C1=CC(=Nn2cccc2)C=C(C(C)(C)C)C1=O | > 62.5 | > 62.5 | <0.5 | <0.5 | 
15 | c1ccn(Nc2ccc(Nn3cccc3)cc2)c1 | > 250 | 125 (≈ 525 µM) | <0.5 | <0.5 | Survival [23]: 0%; Survival [9]: 0%; Survival [10]: 40%; Survival [11]: 0%; Survival [12]: 0%
16 | CC(=O)Oc1ccc(N(C(C)=O)n2cccc2)cc1 | > 125 | > 250 | <0.5 |  | MID [14]: 0.5; Survival [17]: inactive; Survival [18]: inactive; Survival [19]: inactive; Survival [20]: inactive; Survival [21]: inactive; Survival [22]: inactive
17 | Oc1ccc(Nn2cccc2)cc1 | 31.3 (≈ 180 µM) | ≤ 7.8 |  |  | Survival [7]: 0%; MID [24]: 0.01562; MID [25]: 0.0625; Survival [11]: 100%; Survival [12]: 100%
18 | C1=CC(=Nn2cccc2)C=CC1=Nn1cccc1 | > 62.5 | > 125 |  |  | MID [13]: 0.0625; Survival [7]: 10%; Survival [23]: 100%; MID [26]: 0.0625; Survival [9]: 100%; Survival [10]: 100%; Survival [11]: 80%; Survival [12]: 100%
